Laboratory results: ChEMBL document CHEMBL3526053, “Species-dependent uptake of glycylsarcosine but not oseltamivir in Pichia pastoris expressing the rat, mouse, and human intestinal peptide transporter PEPT1” (Drug Metab Dispos, 2012)

Legend:
Assay type in all cases: ADME
[1] = molecular target: T1, Solute carrier family 15 member 1 (Rattus norvegicus, UniProt P51574); experiment: Activity at rat recombinant PEPT1 expressed in Pichia pastoris GS115 assessed as non-saturable rate constant after 30s by dual-channel liquid scintillation counting analysis
T1 sequence (P51574 whole entry): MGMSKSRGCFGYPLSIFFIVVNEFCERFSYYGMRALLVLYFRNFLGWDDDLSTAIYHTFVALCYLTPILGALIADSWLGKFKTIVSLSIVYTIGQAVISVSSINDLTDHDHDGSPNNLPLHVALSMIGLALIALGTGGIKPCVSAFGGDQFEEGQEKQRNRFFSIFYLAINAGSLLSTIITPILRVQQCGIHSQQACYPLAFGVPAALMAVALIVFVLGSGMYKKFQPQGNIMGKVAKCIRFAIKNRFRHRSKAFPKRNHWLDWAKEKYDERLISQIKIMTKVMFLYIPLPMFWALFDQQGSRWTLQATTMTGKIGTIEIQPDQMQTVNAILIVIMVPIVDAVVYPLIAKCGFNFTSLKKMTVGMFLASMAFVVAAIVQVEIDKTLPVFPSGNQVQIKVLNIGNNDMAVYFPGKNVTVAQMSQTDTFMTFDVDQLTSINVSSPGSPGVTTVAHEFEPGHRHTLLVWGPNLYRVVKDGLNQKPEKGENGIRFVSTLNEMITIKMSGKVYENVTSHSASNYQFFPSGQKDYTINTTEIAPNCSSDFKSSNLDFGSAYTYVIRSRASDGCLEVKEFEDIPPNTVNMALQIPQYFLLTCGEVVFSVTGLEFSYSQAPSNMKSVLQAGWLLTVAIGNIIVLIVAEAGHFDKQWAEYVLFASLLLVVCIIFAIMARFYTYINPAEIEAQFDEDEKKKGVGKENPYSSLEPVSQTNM
Method in brief: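 [3H]GlySar concentration series 0.005-10 mM, 30-s uptake at 24°C in 100 mM potassium phosphate pH 6.5. Cells come from His+Mut+ GS115 transformants induced 20-24 h in methanol medium. Uptake is normalised to OD600. Data are fitted to Michaelis-Menten plus a first-order nonsaturable term (Kd), weighting unity. Parameters are mean ± SE (n=9).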

[2] = molecular target: T2, Solute carrier family 15 member 1 (Homo sapiens, UniProt P46059); experiment: Drug uptake in Pichia pastoris GS115 expressing human recombinant PEPT1 at 5 uM after 30s by dual-channel liquid scintillation counting analysis in presence of GlyPro relative to control; conditions: 0.5 min
T2 sequence (P46059 whole entry): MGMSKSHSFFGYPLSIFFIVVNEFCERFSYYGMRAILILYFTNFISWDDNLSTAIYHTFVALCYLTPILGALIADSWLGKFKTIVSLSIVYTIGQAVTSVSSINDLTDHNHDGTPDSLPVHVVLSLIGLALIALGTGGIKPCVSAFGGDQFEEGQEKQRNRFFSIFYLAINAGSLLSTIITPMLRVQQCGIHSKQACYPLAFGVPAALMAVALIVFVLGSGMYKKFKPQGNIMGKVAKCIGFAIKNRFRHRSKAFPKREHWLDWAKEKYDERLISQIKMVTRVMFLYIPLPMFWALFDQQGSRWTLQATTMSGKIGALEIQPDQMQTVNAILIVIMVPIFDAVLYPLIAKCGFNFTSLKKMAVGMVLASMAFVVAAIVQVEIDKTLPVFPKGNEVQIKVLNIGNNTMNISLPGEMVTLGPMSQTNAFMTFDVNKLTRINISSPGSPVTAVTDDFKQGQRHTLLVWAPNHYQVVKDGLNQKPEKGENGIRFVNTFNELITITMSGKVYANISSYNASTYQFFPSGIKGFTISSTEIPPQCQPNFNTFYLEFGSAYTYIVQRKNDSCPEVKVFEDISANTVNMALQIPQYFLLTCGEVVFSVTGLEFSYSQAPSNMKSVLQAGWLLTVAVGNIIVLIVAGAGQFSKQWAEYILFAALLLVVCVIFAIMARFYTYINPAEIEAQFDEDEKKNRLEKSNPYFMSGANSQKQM
Method in brief: (§1)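 [3H]GlySar 5.0 µM final, 30-s uptake at 24°C in 100 mM potassium phosphate pH 6.5, with or without a potential inhibitor at 10 mM. Cells are methanol-induced transformants. Values are vector-subtracted and expressed as percent of buffer control. Mean ± SE (n=3). ANOVA with Dunnett's test.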

[3] = molecular target: T2, Solute carrier family 15 member 1; experiment: Drug uptake in Pichia pastoris GS115 expressing human recombinant PEPT1 at 5 uM after 30s by dual-channel liquid scintillation counting analysis in presence of cephapirin relative to control; conditions: 0.5 min; method in brief: as §1
[4] = molecular target: T2, Solute carrier family 15 member 1; experiment: Drug uptake in Pichia pastoris GS115 expressing human recombinant PEPT1 at 5 uM after 30s by dual-channel liquid scintillation counting analysis in presence of acyclovir relative to control; conditions: 0.5 min; method in brief: as §1
PEPT1 = molecular target: T3, PEPT1 (Rattus norvegicus, UniProt P51574); experiment: Drug uptake in Pichia pastoris GS115 expressing rat recombinant PEPT1 at 5 uM after 30 mins by dual-channel liquid scintillation counting analysis relative to vector control; conditions: read-out: FC
T3 sequence (P51574 whole entry): T1 sequence (P51574 whole entry)
Method in brief: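 5.0 µM radiolabelled substrate ([3H]GlySar or [14C]oseltamivir) is incubated 30 min at 24°C with induced transformants in 100 mM potassium phosphate pH 6.5. Cell-associated radioactivity is counted by scintillation after standing 24 h and normalised to OD600. Results are compared with pPIC3.5K vector-alone cells. Mean ± SE (n=6).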

[5] = molecular target: T4, Solute carrier family 15 member 1 (Mus musculus, UniProt Q9JIP7); experiment: Drug uptake in Pichia pastoris GS115 expressing mouse recombinant PEPT1 at 5 uM after 30s by dual-channel liquid scintillation counting analysis in presence of SITS relative to control; conditions: 0.5 min; method in brief: as §1
T4 sequence (Q9JIP7 whole entry): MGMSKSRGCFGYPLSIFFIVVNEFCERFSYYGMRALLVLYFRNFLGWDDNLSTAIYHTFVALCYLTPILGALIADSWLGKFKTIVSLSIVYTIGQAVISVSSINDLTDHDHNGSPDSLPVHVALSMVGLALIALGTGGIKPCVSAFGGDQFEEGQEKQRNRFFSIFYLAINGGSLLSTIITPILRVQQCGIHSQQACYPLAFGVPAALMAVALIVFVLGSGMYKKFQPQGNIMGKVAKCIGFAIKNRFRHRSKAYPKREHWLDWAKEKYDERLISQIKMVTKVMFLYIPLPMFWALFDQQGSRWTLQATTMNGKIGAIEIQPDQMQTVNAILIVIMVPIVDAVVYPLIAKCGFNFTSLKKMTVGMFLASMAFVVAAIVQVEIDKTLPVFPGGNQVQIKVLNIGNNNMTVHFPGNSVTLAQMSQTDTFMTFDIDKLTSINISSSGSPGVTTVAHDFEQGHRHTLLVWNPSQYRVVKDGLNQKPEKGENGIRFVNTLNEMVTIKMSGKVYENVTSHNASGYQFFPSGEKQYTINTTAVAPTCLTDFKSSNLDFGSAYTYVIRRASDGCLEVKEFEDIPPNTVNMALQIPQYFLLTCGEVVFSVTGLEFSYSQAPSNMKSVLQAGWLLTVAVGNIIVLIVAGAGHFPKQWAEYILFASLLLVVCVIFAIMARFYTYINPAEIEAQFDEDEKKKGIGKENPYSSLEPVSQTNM

## [3H]C(C(=O)O)N(C)C(=O)CN (stereo unspecified)
[1]
  Kd: 2.21 uL/OD/min
[2]
  Drug uptake: 3.9%
[3]
  Drug uptake: 100%
[4]
  Drug uptake: 114%
PEPT1
  uptake ratio at 0.5 h, 5 µM: 100
[5]
  Drug uptake: 86.1%
